The target in assay [1] is T1, ATPase family AAA domain-containing protein 2 (Homo sapiens, UniProt Q6PL18).
T1 sequence (Q6PL18 whole entry): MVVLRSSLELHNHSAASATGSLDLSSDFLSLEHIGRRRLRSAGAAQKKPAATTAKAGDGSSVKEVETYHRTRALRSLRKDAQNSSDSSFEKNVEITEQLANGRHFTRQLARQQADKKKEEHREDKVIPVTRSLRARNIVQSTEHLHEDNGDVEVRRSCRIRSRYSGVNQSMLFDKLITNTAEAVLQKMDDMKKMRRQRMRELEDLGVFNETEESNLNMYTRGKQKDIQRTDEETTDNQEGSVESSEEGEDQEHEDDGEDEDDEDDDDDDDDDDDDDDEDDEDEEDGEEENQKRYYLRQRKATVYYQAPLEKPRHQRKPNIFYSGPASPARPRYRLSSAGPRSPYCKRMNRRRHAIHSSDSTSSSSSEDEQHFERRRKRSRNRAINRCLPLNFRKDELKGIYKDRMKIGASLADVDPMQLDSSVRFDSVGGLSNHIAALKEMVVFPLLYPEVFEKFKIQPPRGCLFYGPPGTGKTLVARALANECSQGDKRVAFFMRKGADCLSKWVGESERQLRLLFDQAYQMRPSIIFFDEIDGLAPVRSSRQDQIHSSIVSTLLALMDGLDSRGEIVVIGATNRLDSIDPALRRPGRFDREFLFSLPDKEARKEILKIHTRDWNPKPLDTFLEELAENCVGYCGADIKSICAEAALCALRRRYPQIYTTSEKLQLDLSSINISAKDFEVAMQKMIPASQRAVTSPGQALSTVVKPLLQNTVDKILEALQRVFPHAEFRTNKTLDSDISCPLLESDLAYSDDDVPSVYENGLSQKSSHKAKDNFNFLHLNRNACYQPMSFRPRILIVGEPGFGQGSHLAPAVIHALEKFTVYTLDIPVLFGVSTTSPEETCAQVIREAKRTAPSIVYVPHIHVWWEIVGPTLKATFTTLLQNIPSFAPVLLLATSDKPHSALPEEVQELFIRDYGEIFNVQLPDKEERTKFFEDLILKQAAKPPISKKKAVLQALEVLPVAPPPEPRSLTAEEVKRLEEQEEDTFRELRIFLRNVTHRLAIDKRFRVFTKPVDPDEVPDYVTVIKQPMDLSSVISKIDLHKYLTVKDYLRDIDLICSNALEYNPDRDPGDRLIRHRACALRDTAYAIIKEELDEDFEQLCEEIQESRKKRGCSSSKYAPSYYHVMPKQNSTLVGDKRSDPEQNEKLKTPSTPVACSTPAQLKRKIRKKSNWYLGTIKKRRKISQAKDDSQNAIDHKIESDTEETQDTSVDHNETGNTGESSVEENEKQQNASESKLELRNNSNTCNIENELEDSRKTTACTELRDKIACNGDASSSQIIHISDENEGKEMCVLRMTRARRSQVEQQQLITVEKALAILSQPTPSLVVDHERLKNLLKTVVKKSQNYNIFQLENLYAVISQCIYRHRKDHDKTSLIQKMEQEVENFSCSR
In words: Binding affinity to human partial length ATAD2A (Q981 to R1108 residues) expressed in Escherichia coli BL21(DE3) cells after 1 hr by competitive binding assay.

In assay [2] the target is Bromodomain-containing protein 4 (Homo sapiens, UniProt O60885, Y390A). Description: Displacement of Alexa Fluor 647 labelled ligand from His6-tagged BRD4 BD1 (1 to 477 residues)/BD2 Y390A mutant (unknown origin) after 30 mins by TR-FRET assay. Summed up:
(§1)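 BET selectivity by TR-FRET fluoroligand displacement. Uses tandem BET bromodomain constructs carrying a mutation in the non-assayed bromodomain.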

Assay [3] has as its target T2, ATPase family AAA domain-containing protein 2 (Homo sapiens) (UniProt Q6PL18).
T2 sequence (whole entry): T1 sequence (Q6PL18 whole entry)
In words: Displacement of SGRG-K(Ac)-GG-K(Ac)-GLG-K(Ac)-GGAKRHRKV-biotin) from His6/FLAG-tagged TEV fused ATAD2 bromodomain (981 to 1121 residues) (unknown origin) expressed in Escherichia coli BL21(DE3) cells at 10 uM after 30 mins by TR-FRET assay relative to control.

Assay [4] deals with Bromodomain-containing protein 4 (Homo sapiens, UniProt O60885, Y97A). Description: Displacement of Alexa Fluor 647 labelled ligand from His6-tagged BRD4 BD2 (1 to 477 residues)/BD1 Y97A mutant (unknown origin) after 30 mins by TR-FRET assay. In short, it runs like this: as §1
For orientation: Time-resolved FRET reads energy transfer from a long-lived donor to a nearby acceptor.

The target in assay [5] is T2, ATPase family AAA domain-containing protein 2 (Homo sapiens). Description: Binding affinity to His6/FLAG-tagged TEV fused ATAD2 bromodomain (950 to 1148 residues) (unknown origin) expressed in Escherichia coli BL21(DE3) cells by surface plasmon resonance. Summed up: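 SPR screen of concentration–response up to 100 μM. Wild-type ATAD2 and a Y1021A/N1064A mutant lacking the acetyl-lysine binding motif were run in parallel. Hits were classed as binding, nonbinding or linear binding (nonsaturating response, calculated Kd above the top concentration).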
For orientation: Surface plasmon resonance follows binding to a sensor surface in real time, without labels.

The target of assay [6] is T1, ATPase family AAA domain-containing protein 2. Description: Displacement of SGRG-K(Ac)-GG-K(Ac)-GLG-K(Ac)-GGAKRHRKV-biotin) from His6/FLAG-tagged TEV fused ATAD2 bromodomain (981 to 1121 residues) (unknown origin) expressed in Escherichia coli BL21(DE3) cells after 30 mins by TR-FRET assay.
Assay [7] has as its target T2, ATPase family AAA domain-containing protein 2 (Homo sapiens). In words: Binding affinity to 15N-labelled ATAD2 (981 to 1108 residues) (unknown origin) at 100 uM by 1H-15N HSQC NMR analysis. In short, it runs like this:
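15N–1H HSQC spectra of labelled ATAD2 bromodomain recorded with and without compound at 100 μM. Binding is judged from spectral changes.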

For assay [8] the target is unchanged. In words: Displacement of SGRG-K(Ac)-GG-K(Ac)-GLG-K(Ac)-GGAKRHRKV-biotin) from His6/FLAG-tagged TEV fused ATAD2 bromodomain (981 to 1121 residues) (unknown origin) expressed in Escherichia coli BL21(DE3) cells at 100 to 300 uM after 30 mins by TR-FRET assay relative to control.
Assay [9] deals with T1, ATPase family AAA domain-containing protein 2. Description: Displacement of biotinylated H4 peptide from His6/FLAG-tagged TEV fused ATAD2 bromodomain (950 to 1148 residues) (unknown origin) expressed in Escherichia coli BL21(DE3) cells after 30 mins by TR-FRET assay. In short, it runs like this:
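TR-FRET acetylated-peptide displacement assay using 6H-Flag-tev ATAD2(950–1148). Used for the HTS: single-concentration primary screen with digital plate-pattern correction, then replated duplicate retest and dose–response. A curve-fit cutoff of IC50 > 30 μM applies.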

Assay [10] deals with T2, ATPase family AAA domain-containing protein 2 (Homo sapiens). Description: Displacement of SGRG-K(Ac)-GG-K(Ac)-GLG-K(Ac)-GGAKRHRKV-biotin) from His6/FLAG-tagged TEV fused ATAD2 bromodomain (981 to 1121 residues) (unknown origin) expressed in Escherichia coli BL21(DE3) cells up to 10 uM after 30 mins by TR-FRET assay.
The target of assay [11] is T1, ATPase family AAA domain-containing protein 2. Description: Displacement of Alexa Fluor 488 labelled ligand from ATAD2 bromodomain (981 to 1121 residues) (unknown origin) expressed in Escherichia coli BL21(DE3) cells after 30 mins by TR-FRET assay.

pIC50, pKd: −log10 of the molar value. The source made the active and inactive calls.

On to `CCOC(=O)Nc1cc(-c2ccc(C)c(NS(C)(=O)=O)c2)nn2c(C)nnc12`, for which the pKd (as a rule, −log10 of the Kd, conventionally taken in molar units) in [1] was 4.36.
`O=C(CN1C(=O)NC(CCc2ccccc2)C1=O)Nc1ccc(Cl)c(S(=O)(=O)N2CCCCC2)c1` (configuration not stated): the pIC50 – broadly, −log10 of the IC50, conventionally taken in molar units – is less than 4.30 in [2], less than 4.30 in assay [4] and 5.50 in [6]. Also, the inhibition – broadly, the drop in the measured response relative to a control, in per cent – in assay [3] was 48%. Moreover, the result in assay [5] and in [7] was Active.
Take `Cc1ccc(NC(=O)CN2C(=O)NC(Cc3ccccc3)C2=O)cc1S(=O)(=O)N1CCCCC1` (configuration not stated): the pIC50 in [2] is less than 4.30; in assay [4], less than 4.30; in assay [6] it was less than 4.00. This compound came in with an inhibition in assay [3] of 18%. For the same compound, the result in assay [5] and in assay [7] was Active.
On to `O=C(CNC(=O)C1CCCCC1)Nc1ccc(Cl)c(S(=O)(=O)N2CCCCC2)c1`, for which the pIC50 in assay [2] was less than 4.30; in assay [4] it was less than 4.30; in assay [6], less than 4.00. This compound displayed an inhibition in assay [3] of 29%. Also, the result in assay [5] and in [7] was Active.
As to `CCC(=O)Nc1ccc(Cl)c(S(=O)(=O)N2CCCCC2)c1`, in assay [6], the pIC50 is 4.10. Moreover, the Activity in [8] is 45 to 55%.
In the case of `CN1CCN(c2nc(C(=O)c3ccccc3)c3cnn(C)c3n2)CC1`, the pIC50 in assay [9] was 7.52. Moreover, the outcome in assay [10] and in assay [7] was inactive.
With `CC1CCCN(S(=O)(=O)c2cc(NC(=O)CN3C(=O)CNC3=O)ccc2Br)C1` (configuration not stated), the pIC50 in assay [2] is less than 4.30; in assay [11], 6.20; in assay [4], 4.50.
